Assay outcomes: PubChem, Broad Institute
Shown is part of a subset that was picked to be rich in hits.
T cruzi growth-1 = T. cruzi intracellular proliferation inhibitors, primary screen, cell-based, beta-gal Tulahuen parasites, NIH3T3 host, luminescence; T. cruzi beta-gal in NIH3T3, GalScreen luminescence, 90 h; AID 624255, 2012; inhibition, % at 8.34 µM; hit rate 5.9% among 77,000;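 active = mean inhibition above about 93%, with at least 55% of replicates each passing it, limit read from the data, passing the limit was not always enough; inconclusive = only one of those two conditions holds; inactive = neither condition holds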
GASC1 inh = inhibitors of GASC-1 (KDM4C) histone demethylase, primary screen, biochemical, single concentration HTS | GST-KDM4C 2-372, H3K9me3 peptide, LANCE TR-FRET | hit rate 0.15% among 96,000 | AID 720574, 2013 | inhibition, % at 12.5 µM;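 active = mean replicate inhibition above about 25%, with at least 55% of replicates also reaching it, limit read from the data, passing the limit was not always enough; inconclusive = only one of those two conditions met; inactive = neither condition met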
Target sequence (Q9H3R0 2-372 limits assumed): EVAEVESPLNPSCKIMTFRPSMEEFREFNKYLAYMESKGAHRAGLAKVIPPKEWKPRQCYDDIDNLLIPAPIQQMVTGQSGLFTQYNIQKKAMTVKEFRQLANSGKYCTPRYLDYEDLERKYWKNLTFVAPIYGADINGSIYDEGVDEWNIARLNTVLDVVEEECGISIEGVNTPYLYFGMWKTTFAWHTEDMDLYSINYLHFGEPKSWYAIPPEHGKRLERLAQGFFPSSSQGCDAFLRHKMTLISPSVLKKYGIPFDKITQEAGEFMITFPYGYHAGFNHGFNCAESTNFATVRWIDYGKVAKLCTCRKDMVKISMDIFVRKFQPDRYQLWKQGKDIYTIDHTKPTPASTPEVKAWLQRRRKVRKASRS
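System: N-terminal GST-fused human GASC-1 (KDM4C) fragment, residues 2-372; amount: enzyme final amount 10 nM; incubation: reaction 30 min RT, detection step 1 h RT; medium: HEPES buffer, pH 7.5, plus ascorbate; technique: LANCE TR-FRET, Eu antibody, ULight-streptavidin, EDTA, ex 340 nm, em 618/671 nm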
IDH1 R132H inh = inhibitors of IDH1 R132H reductase, primary screen, biochemical, plate reader, single point. Isocitrate dehydrogenase [NADP] cytoplasmic (Homo sapiens), O75874. diaphorase/resazurin fluorescence, 60 min. inhibition, % at 10 µM. hit rate 0.18% among 70,000. AID 624101, 2012; in the data active = inhibition above about 34%; inconclusive = no clear call, values can overlap the other calls; inactive = below about 11%;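 also: 0% = DMSO and 100% = no enzyme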
T cruzi growth-2 = T. cruzi intracellular proliferation inhibitors, confirmation, cell-based, NIH3T3 host, beta-gal parasite, luminescence, cherry-pick | hit rate 72% among 5,600 | shares compounds with T cruzi growth-1 | T. cruzi beta-gal in NIH3T3, GalScreen luminescence, 90 h | inhibition, % at 8.35 µM;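 active = mean replicate inhibition above about 95% and at least 55% of replicates individually reaching it, limit read from the data; inconclusive = only one of the two criteria is met; inactive = neither criterion is met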
T cruzi growth-3 = inhibitors of intracellular T. cruzi replication, confirmation, NIH3T3 host cells, beta-gal parasites, cherry-pick, set 2; shares compounds with T cruzi growth-1; T. cruzi beta-gal in NIH3T3, GalScreen luminescence, 90 h; inhibition, % at 2.09 µM; hit rate 21% among 5,600; AID 651740, 2012;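 active = mean inhibition above about 95%, with at least 55% of replicates also reaching it, limit read from the data; inconclusive = meets just one of the two conditions; inactive = meets neither condition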;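 also: plate controls were neutral control median for no effect and positive control median for full effect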
3T3 cytotox = cytotoxicity in mouse NIH/3T3 fibroblasts, confirmation, cytotoxicity control for T. cruzi proliferation inhibitor project, cell-based, cherry-pick, single point; NIH/3T3 viability, CellTiter-Glo ATP luminescence, 90 h; cytotoxicity (signal decrease), % at 8.35 µM; hit rate 14% among 5,600; shares compounds with T cruzi growth-1;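 active = mean signal decrease across replicates above about 35% based on untreated-well scatter, with enough replicates individually passing, limit read from the data; inconclusive = no rule stated though some were filed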;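 also: 0% = median of neutral control wells and 100% = median of positive control wells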
3T3 cytotox 2 = NIH/3T3 fibroblast cytotoxicity, confirmation, cytotoxicity control, cell-based, cherry-pick, single point, set 2. shares compounds with T cruzi growth-1. NIH/3T3 viability, CellTiter-Glo ATP luminescence, 90 h. inhibition, % at 24.9 µM. hit rate 56% among 5,600. AID 651744, 2012;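 active = mean loss of cell viability signal at or above a set limit, and enough replicates individually reaching it; inconclusive = meets only the mean limit or only the replicate share; inactive = meets neither condition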;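 also: 0% = median of neutral control wells and 100% = median of positive control wells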
The depositor's hits bear a star; ? = inconclusive; · = no result shown.

SMILES	T cruzi growth-1	GASC1 inh	IDH1 R132H inh	T cruzi growth-2	T cruzi growth-3	3T3 cytotox	3T3 cytotox 2
C[C@@H]1CN([C@H](C)CO)S(=O)(=O)c2ccc(-c3ccccc3)cc2O[C@H]1CN(C)C(=O)C1CC1	116	2	·	·	·	·	·
CCC(=O)N1CC[C@@H]2[C@H](CO)Nc3ccc(C#Cc4ccc(F)cc4)cc3[C@@H]21	106*	-2	·	105*	74	18	50*
O=C(NCCN1CCCCC1)[C@H]1N[C@H]2c3ccc(-c4cccnc4)c(=O)n3C[C@H]2[C@@H]1CO	19	1	·	·	·	·	·
CC(=O)Nc1ccc(OCC(O)Cn2ccnc2)cc1 (centres undefined)	·	·	1	·	·	·	·
O=C(Nc1ccccc1F)N1CCCCN2[C@@H](CO)[C@@H](c3ccc(C#Cc4cccnc4)cc3)[C@@H]2C1	107*	0	·	97*	94	16	60*
C[C@@H]1CCCCO[C@H](CN(C)Cc2ccc(C(=O)O)cc2)[C@H](C)CN([C@H](C)CO)C(=O)c2cc(NC(=O)Nc3cccc4ccccc34)ccc2O1	22	0	-7	·	·	·	·
C[C@H]1CN([C@@H](C)CO)C(=O)c2cc(NC(=O)C3CCCCC3)ccc2O[C@H]1CN(C)Cc1ccc(C(F)(F)F)cc1	15	1	2	·	·	·	·
C[C@H]1CN([C@@H](C)CO)S(=O)(=O)c2ccc(-c3cncnc3)cc2O[C@@H]1CN(C)Cc1ccccc1	106*	0	9	?	100*	18	31*
C[C@@H]1CCCCO[C@@H](CN(C)CC2CCCCC2)[C@@H](C)CN([C@H](C)CO)C(=O)c2cc(NC(=O)Nc3cccc4ccccc34)ccc2O1	?	-1	·	105*	105*	18	36*
O=C(c1cccc(F)c1)N1C[C@@H]2[C@H](c3ccccc31)[C@H](CO)N2C(=O)c1cccc(F)c1	-6	3	·	·	·	·	·
Cc1ccc(-c2ccc([C@@H]3[C@@H](CO)N4CCCCN(C(=O)Nc5cccc(F)c5)C[C@@H]34)cc2)cc1	105*	-3	·	89	?	69*	105*
CCC(=O)N1CC[C@H]2[C@H](CO)Nc3ccc(C#Cc4ccc(OC)cc4)cc3[C@H]21	·	0	·	·	·	·	·
Cc1ccc(S(=O)(=O)N2CC[C@@H]3[C@H](CO)Nc4ccc(C#Cc5ccc(F)cc5)cc4[C@@H]32)cc1	-11	-7	·	·	·	·	·
C=C(C)C1=C[C@@]2(C)C(=CC1=O)CC[C@@H](O)[C@@H]2C	·	·	0	·	·	·	·
N#C[C@@H]1[C@@H](c2ccc(C3=CCCCC3)cc2)[C@H](CO)N1C(=O)c1ccccn1	67	1	·	·	·	·	·
Cc1noc(C)c1NC(=O)Nc1ccc2c(c1)CC(=O)N([C@H](C)CO)C[C@@H](C)[C@H](CN(C)C(=O)NC(C)C)O2	5	1	4	·	·	·	·
N#Cc1cccc(-c2ccc(C3[C@H]4CNC[C@@H]3N4S(=O)(=O)Cc3ccccc3)cc2)c1 (some centres undefined)	·	-1	·	·	·	·	·
CCC(Sc1nnc(-c2ccncc2)n1C)C(=O)Nc1c(C)cccc1C (centres undefined)	·	·	0	·	·	·	·
O=C(CN1CCOCC1)N1CCCCN2[C@H](C1)[C@@H](c1ccc(/C=C/c3ccccc3)cc1)[C@@H]2CO	83	-2	·	·	·	·	·
O=C(COc1ccc(Cl)cc1)NC(=S)Nc1ccccc1[N+](=O)[O-]	·	·	0	·	·	·	·
C/C=C/c1ccc([C@@H]2[C@H]3CN(C(=O)Nc4ccc(F)cc4)CCCCN3[C@H]2CO)cc1	?	-1	·	112*	74	33	106*
COc1ccc(OC2OC(COC3OCC(O)C(O)C3O)C(O)C(O)C2O)cc1OC (centres undefined)	·	·	1	·	·	·	·
COc1ccc(NC(=O)N2CCCCN3[C@H](C2)[C@H](c2ccc(C#Cc4ccccn4)cc2)[C@@H]3CO)cc1	84	0	·	·	·	·	·
COCC(=O)Nc1ccc2c(c1)OC[C@@H](C)N(C(=O)c1ccccn1)C[C@H](C)[C@H](OC)CN(C)C2=O	-12	2	·	·	·	·	·
COc1ccc(CN(C)C[C@H]2OCc3cnnn3CCCC(=O)N([C@@H](C)CO)C[C@@H]2C)cc1	0	0	·	·	·	·	·
SMILES	T cruzi growth-1	GASC1 inh	IDH1 R132H inh	T cruzi growth-2	T cruzi growth-3	3T3 cytotox	3T3 cytotox 2
CC(C)C#Cc1ccc2c(c1)O[C@@H](CN(C)Cc1ccccn1)[C@@H](C)CN([C@H](C)CO)S2(=O)=O	79	·	·	·	·	·	·
C[C@H]1CN([C@@H](C)CO)S(=O)(=O)c2ccc(C#CCN(C)C)cc2O[C@H]1CN(C)S(=O)(=O)c1cccc(F)c1	·	2	-2	·	·	·	·
COCC(=O)Nc1ccc2c(c1)OC[C@H](C)N(Cc1cc(F)ccc1F)C[C@@H](C)[C@H](OC)CN(C)C2=O	97*	-1	0	97*	31	-7	16
Cc1cccc(-c2ccc([C@H]3[C@H]4CN(C(=O)c5ccc6c(c5)OCO6)CCCCN4[C@H]3CO)cc2)c1	116*	0	·	105*	57	31	106*
CC(C)NC(=O)Nc1ccc2c(c1)C(=O)N([C@H](C)CO)C[C@@H](C)[C@H](CN(C)C(=O)Nc1cccc3ccccc13)OCCCC[C@H](C)O2	·	-1	1	·	·	·	·
COc1cccc(S(=O)(=O)N(C)C[C@@H]2Oc3ncc(C#CCC(C)C)cc3C(=O)N([C@@H](C)CO)C[C@@H]2C)c1	82	1	-2	·	·	·	·
CN1[C@H](C(=O)Nc2ccccc2)[C@@H](CO)[C@@H]2Cn3c(ccc(-c4ccccc4)c3=O)[C@@H]21	100*	7	·	59	-20	-1	?
O=C(C[C@H]1CC[C@H]2[C@@H](COC[C@H](O)CN2Cc2cccc(C(F)(F)F)c2)O1)NCc1ccccc1	24	0	·	·	·	·	·
Cc1noc(C)c1S(=O)(=O)Nc1ccc2c(c1)C(=O)N([C@@H](C)CO)C[C@@H](C)[C@@H](CN(C)Cc1ccc(C(=O)Nc3ccccc3N)cc1)O2	?	-1	1	100*	81	-6	33*
